Published values from different studies.
Each line is one published result; the experiments were not run side by side.
Sample: plasma

Compound	system	conditions	Cmax
CC(C)(O)c1ccccc1-c1ccc2[nH]c(/C=C/c3ccc(C(F)(F)F)cc3)nc2c1	male human	oral, 50 mg, single dose, fasted, healthy volunteers	160 ng/mL
CCc1nc2c(C)cc(N3CCN(CC(=O)N4CC(O)C4)CC3)cn2c1N(C)c1nc(-c2ccc(F)cc2)c(C#N)s1	human	oral, 1000 mg, fed, healthy volunteers	13200 ng/mL
Br.Cc1ccc(Sc2ccccc2N2CCNCC2)c(C)c1	human	oral, 5 mg, multiple doses, steady state, healthy volunteers	9 ng/mL
C/C(=C\c1csc(C)n1)[C@@H]1C[C@@H]2O[C@]2(C)CCC[C@H](C)[C@H](O)[C@@H](C)C(=O)C(C)(C)[C@@H](O)CC(=O)N1	human	intravenous, 15 mg/m², patients	89.6 ng/mL
Cn1c(=O)oc2ccc(-c3ccc(C[C@@H](C#N)NC(=O)[C@@H]4CNCCCO4)cc3)cc21	male human	oral, 5 mg, single dose, healthy volunteers	50.7 nM
O=C(/C=C/c1cccc(S(=O)(=O)Nc2ccccc2)c1)NO	human	intravenous, 1900 mg/m², patients	106000 ng/mL
CCO[C@H]1CCN(Cc2c(OC)cc(C)c3[nH]ccc23)[C@H](c2ccc(C(=O)O)cc2)C1	human	oral, 25 mg, multiple doses, twice daily, patients	1450 ng/mL
COc1cc(C(=O)NC2CCN(C)CC2)c(F)cc1Nc1ncc(C(F)(F)F)c(Oc2cccc3c2C(=O)N(C)C3)n1	human	oral, 10 mg, single dose, patients	44.8 nM
COc1ccc([C@@H]2CN(C(=O)[C@@H](O)CO)C[C@@]2(C)[C@@H](C)O)cc1OC1CN(c2ccc(C)cn2)C1	human	oral, 30 mg, single dose, healthy volunteers	669 ng/mL
CCCCC1=NC2(CCCC2)C(=O)N1Cc1ccc(-c2ccccc2S(=O)(=O)Nc2noc(C)c2C)c(COCC)c1	human	oral, 800 mg, single dose, fasted, healthy volunteers	7650 ng/mL
FC(F)(F)c1ccc(CNc2ccc(Cc3c[nH]c4ncc(Cl)cc34)cn2)cn1	human	oral, 1000 mg, multiple doses, patients	4440 ng/mL
CCn1c(=O)c(-c2cc(NC(=O)Nc3ccccc3)c(F)cc2Br)cc2cnc(NC)cc21	human	oral, 200 mg, single dose, patients	525 ng/mL
CO[C@@H]1[C@H](OC(=O)N2CC(CCN3CCOCC3)C2)CC[C@]2(CO2)[C@H]1[C@@]1(C)O[C@@H]1CC=C(C)C	human	subcutaneous, 0.2 mg, single dose, healthy volunteers	0.45 ng/mL
FC(F)(F)c1ccc(CNc2ccc(Cc3c[nH]c4ncc(Cl)cc34)cn2)cn1	human	oral, 600 mg, single dose, fasted, healthy volunteers	4220 ng/mL
C[C@@]1(c2cc(NC(=O)c3ccc(C#N)cn3)ccc2F)C=CSC(N)=N1	human	oral, 30 mg, single dose	148 ng/mL
Oc1cc(O)c2c(c1)O[C@@H](c1ccc(O)c(O)c1)[C@@H](O)C2	human	oral, 10 mg, single dose	0.4 ng/mL
CS(=O)(=O)CCNCc1ccc(-c2ccc3ncnc(Nc4ccc(OCc5cccc(F)c5)c(Cl)c4)c3c2)o1	human	oral, 900 mg, multiple doses, twice daily, steady state, patients	3570 ng/mL

Compound	system	conditions	Cmax
O=C(Nc1c(Cl)cncc1Cl)c1ccc(OC(F)F)c(OCC2CC2)c1	human	oral, 0.25 mg, single dose, fasted	6.4 ng/mL
Cc1ccc(C(=O)N(CCCN)[C@@H](c2oc3cc(Cl)ccc3c(=O)c2Cc2ccccc2)C(C)C)cc1	human	intravenous, 4 mg/m², single dose, patients, infusion	489 ng/mL
Cn1cc(-c2ccc(S(=O)(=O)[C@@H]3C[C@@H](C(=O)NC4(C#N)CC4)N(C(=O)C4(C(F)(F)F)CC4)C3)c(C(F)(F)F)c2)cn1	human	oral, 100 mg, single dose, fed	946 ng/mL
N#CN1C[C@H](n2nc(-c3ccc(Oc4ccc(Cl)cn4)cc3)c(C(N)=O)c2N)CCC12CC2	human	oral, 600 mg, single dose, fasted	1120 ng/mL
COc1cc2c(cc1OC)CN(CCc1ccc(NC(=O)c3cc(OC)c(OC)cc3NC(=O)c3cnc4ccccc4c3)cc1)CC2	human	intravenous, 1 mg/kg, patients	2200 nM
O=C(O)C[C@H](O)C[C@H](O)/C=C/c1c(C2CC2)nc2ccccc2c1-c1ccc(F)cc1	human	oral, 2 mg, single dose, fed, healthy volunteers, tablet	46.5 ng/mL
COCCOc1cnc2ccn([C@H](C)c3nnc4c(F)cc(-c5cnn(C)c5)cn34)c(=O)c2c1	human	oral, 200 mg, multiple doses, once daily, patients	3760 ng/mL
COc1cc2c(Nc3ccc(Br)cc3F)ncnc2cc1OCC1CCN(C)CC1	human	oral, 85 mg/m², multiple doses, once daily, patients	716 ng/mL
CCOc1cc([C@@H](CS(C)(=O)=O)N2C(=O)c3cccc(NC(C)=O)c3C2=O)ccc1OC	human	oral, 30 mg, single dose, healthy volunteers	278 ng/mL
CC(C)n1cc(C#N)c2cc(-n3cc(C(=O)O)cn3)ccc21	human	oral, 50 mg, single dose, fasted, healthy volunteers	1440 ng/mL
CC(=O)Oc1ccccc1C(=O)O	human	oral, 650 mg, healthy volunteers	3480 ng/mL
CC(C)(C(=O)N1CCOc2c(C#N)cncc2C1)C(F)F	human	oral, 40 mg, single dose, fasted, healthy volunteers	555 ng/mL
CO[C@H]1CC[C@H](N2C(=O)CNc3ncc(-c4ccc(C(C)(C)O)nc4)nc32)CC1	human	oral, 60 mg, multiple doses, patients	480 ng/mL
CNC(=O)c1cc(Oc2ccc(NC(=O)Nc3cc(C(C)(C)C)nn3-c3ccc4ncccc4c3)c(F)c2)ccn1	human	oral, 100 mg, multiple doses, twice daily	114 ng/mL
C[C@@H](Oc1ccc(S(C)(=O)=O)cc1C(=O)N1C[C@@H]2C[C@]2(c2cc(C(F)(F)F)on2)C1)C(F)(F)F	human	oral, 25 mg, fasted, tablet	219 nM
CC(C)(Sc1ccncc1-c1ccc(C#N)c2ccccc12)C(=O)O	male human	oral, 5 mg, single dose, fed, healthy volunteers	45.7 ng/mL
